The subject of data set [1] is Mus musculus. The experiment in a line: Antialzheimer activity in 5XFAD mouse assessed as average plaque volume in […] cortex at 75 ppm administered as rodent chow starting from 1.5 months and measured after 5 months by immunolabeling based confocal microscopic analysis (reference value: 789.31 to 1314.37 microm3). The conditions noted are these: route po, time 3.5 months, 2555 h. It is filed as functional. An outline of the steps:
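5xFAD mice fed PLX3397 at 75 ppm in AIN-76A chow from 1.5 to 5 months of age; retrosplenial and somatosensory cortex sections stained with Thio-S and immunolabeled for IBA1; confocal imaging, IBA1+ cells and plaques quantified per region; two-tailed independent t-test, n = 4–5 per group, mean ± SEM.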

The subject of data set [2] is Mus musculus. The experiment in a line: Antialzheimer activity in 5XFAD mouse assessed as number of plaques per FOV in […] cortex at 75 ppm administered as rodent chow starting from 1.5 months and measured after 5 months by immunolabeling based confocal microscopic analysis (reference value: […] to […]). It is filed as functional. The following applies: route po, time 3.5 months, 2555 h.

In data set [3] the target is Testis-specific serine/threonine-protein kinase 1 (Homo sapiens, UniProt Q9BXA7). The data set is described as follows: Inhibition of STK22D (unknown origin).
The target of a further data set is Ephrin type-A receptor 2 (Homo sapiens, UniProt P29317). The data set is described as follows: Inhibition of EPHA2 (unknown origin).
Data set [4] has as its target Receptor-type tyrosine-protein kinase FLT3 (Homo sapiens, UniProt P36888). The experiment in a line: Inhibition of FLT3 (unknown origin) in presence of ATP by enzymatic assay.
Data set [5] deals with Mus musculus. The experiment in a line: Antialzheimer activity in 5XFAD mouse assessed as number of Thio-S positive plaques per FOV in […] cortex at 1200 ppm administered as rodent chow starting from 1.5 months and measured after 7 months by Thio-S staining based confocal microscopic analysis (reference value: 52 to 140). The following applies: route po, time 5.5 months, 4015 h. Format: functional.

Data set [6] can be described thus: Effect on Nos1ap gene expression in wildtype mouse hippocampus assessed as percent change in Reads Per kilo base per Million mapped reads at 1200 ppm administered as rodent chow starting from 1.5 months and measured after 7 months by RNA-Seq analysis (reference value: 90.677 to 108.278 %). Format: functional. The conditions noted are these: route po, time 5.5 months, 4015 h.

Data set [7] addresses Serine/threonine-protein kinase PLK1 (Homo sapiens, UniProt P53350). The data set is described as follows: Inhibition of PLK1 (unknown origin).
The nature of data set [8]: Effect on Csf1r RPKM gene expression in wild type mouse thalamus at 1200 ppm administered as rodent chow starting from 1.5 months and measured after 7 months by RNA-Seq analysis (reference value: 19.596 to 21.371 RPKM). The conditions noted are these: route po, time 5.5 months, 4015 h. Format: functional.
The nature of data set [9]: Effect on Csf1r RPKM gene expression in 5XFAD mouse hippocampus at 1200 ppm administered as rodent chow starting from 1.5 months and measured after 7 months by RNA-Seq analysis (reference value: 33.840 to 41.629 RPKM). It is filed as functional. The following applies: route po, time 5.5 months, 4015 h.
Data set [10] in a line: Effect on ccl6 gene expression in 5XFAD mouse cortex at 1200 ppm administered as rodent chow starting from 1.5 months and measured after 7 months by RNA-Seq analysis (reference value: 4.103 to 8.161 RPKM). The following applies: route po, time 5.5 months, 4015 h. Format: functional.
A short description of data set [11]: Effect on Itgax gene expression in wild type mouse hippocampus at 1200 ppm administered as rodent chow starting from 1.5 months and measured after 7 months by RNA-Seq analysis (reference value: 0.057 to 0.109 RPKM). Format: functional. The conditions noted are these: route po, time 5.5 months, 4015 h.
A short description of data set [12]: Effect on Hexb gene expression in wild type mouse thalamus at 1200 ppm administered as rodent chow starting from 1.5 months and measured after 7 months by RNA-Seq analysis (reference value: 45.201 to 52.726 RPKM). Format: functional. The conditions noted are these: route po, time 5.5 months, 4015 h.
Data set [13] can be described thus: Effect on Cst7 gene expression in 5XFAD mouse cortex at 1200 ppm administered as rodent chow starting from 1.5 months and measured after 7 months by RNA-Seq analysis (reference value: 9.853 to 27.586 RPKM). It is filed as functional. The conditions noted are these: route po, time 5.5 months, 4015 h.
Data set [14] in a line: Effect on St8sia5 gene expression in wildtype mouse hippocampus assessed as percent change in Reads Per kilo base per Million mapped reads at 1200 ppm administered as rodent chow starting from 1.5 months and measured after 7 months by RNA-Seq analysis (reference value: 83.570 to 112.150 %). Format: functional. The following applies: route po, time 5.5 months, 4015 h.
Data set [15] in a line: Clearance in monkey at 1.35 mg/kg, iv administered as single dose. The following applies: rhesus monkey, in vivo. Format: ADME, organism-based, Macaca mulatta.
Data set [16] can be described thus: Volume of distribution at steady state in male rat at 1.13 mg/kg, iv administered as single dose. The conditions noted are these: in vivo, read-out: Vdss. Format: ADME, organism-based.
Data set [17] concerns Mus musculus. The experiment in a line: Antialzheimer activity in 5XFAD mouse assessed as number of This-S positive cells per FOV in […] cortex at 1200 ppm administered as rodent chow starting from 1.5 months to 4 months followed by compound removal and measured after 1 months by immunolabelling based confocal microscopic analysis (reference value: 63 to 124). Format: functional. The conditions noted are these: route po, time 2.5 months, 1825 h. In short, it runs like this:
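For the repopulation paradigm, 5xFAD mice ate 1200 ppm PLX5622 chow from 1.5 to 4 months of age. Inhibitor chow was then withdrawn, and brains were examined one month later. Sections were stained with Thio-S and immunolabeled for IBA1, then analysed by confocal microscopy in cortical regions.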

Data set [18] deals with Mitogen-activated protein kinase kinase kinase kinase 4 (Homo sapiens, UniProt O95819). The experiment in a line: Inhibition of MAP4K4 (unknown origin).
In data set [19] the target is Serine/threonine-protein kinase 25 (Homo sapiens, UniProt O00506). The experiment in a line: Inhibition of STK25 (unknown origin).
Data set [20] deals with Serine/threonine-protein kinase MRCK beta (Homo sapiens, UniProt Q9Y5S2). The experiment in a line: Inhibition of CDC42_BPB (unknown origin).
Data set [21] has as its system Mus musculus. The data set is described as follows: Antialzheimer activity in 5XFAD mouse assessed as microglial elimination in brain at 1200 ppm administered as rodent chow by Thio-S staining based confocal microscopic analysis. The following applies: route po.
Data set [22] addresses RAC-beta serine/threonine-protein kinase (Homo sapiens, UniProt P31751). The experiment in a line: Inhibition of AKT2 (unknown origin).
Data set [23] relates to Mus musculus. The data set is described as follows: Antialzheimer activity in 5XFAD mouse assessed as time spent in closed arm at 1200 ppm administered as rodent chow for 10 to 24 weeks by Elevated plus maze test (reference value: 76.2 to 206.2 sec). It is filed as functional. The following applies: route po, time 10-24 weeks.
Data set [24] has as its target Tyrosine-protein kinase ABL2 (Homo sapiens, UniProt P42684). The experiment in a line: Inhibition of ABL2 (unknown origin).
A short description of data set [25]: Effect on Cx3cr1 gene expression in wild type mouse thalamus at 1200 ppm administered as rodent chow starting from 1.5 months and measured after 7 months by RNA-Seq analysis (reference value: 10.263 to 12.137 RPKM). Format: functional. The conditions noted are these: route po, time 5.5 months, 4015 h.

From ChEMBL document CHEMBL5649170, “Sustained microglial depletion with CSF1R inhibitor impairs parenchymal plaque development in an Alzheimer's disease model” (Nat Commun, 2019) come the findings set out here.

Calls of active or inactive are those of the source. The calls are words filed in the database; no cut-off is given here.

Chain of Tyrosine-protein kinase ABL2 (P42684 whole entry): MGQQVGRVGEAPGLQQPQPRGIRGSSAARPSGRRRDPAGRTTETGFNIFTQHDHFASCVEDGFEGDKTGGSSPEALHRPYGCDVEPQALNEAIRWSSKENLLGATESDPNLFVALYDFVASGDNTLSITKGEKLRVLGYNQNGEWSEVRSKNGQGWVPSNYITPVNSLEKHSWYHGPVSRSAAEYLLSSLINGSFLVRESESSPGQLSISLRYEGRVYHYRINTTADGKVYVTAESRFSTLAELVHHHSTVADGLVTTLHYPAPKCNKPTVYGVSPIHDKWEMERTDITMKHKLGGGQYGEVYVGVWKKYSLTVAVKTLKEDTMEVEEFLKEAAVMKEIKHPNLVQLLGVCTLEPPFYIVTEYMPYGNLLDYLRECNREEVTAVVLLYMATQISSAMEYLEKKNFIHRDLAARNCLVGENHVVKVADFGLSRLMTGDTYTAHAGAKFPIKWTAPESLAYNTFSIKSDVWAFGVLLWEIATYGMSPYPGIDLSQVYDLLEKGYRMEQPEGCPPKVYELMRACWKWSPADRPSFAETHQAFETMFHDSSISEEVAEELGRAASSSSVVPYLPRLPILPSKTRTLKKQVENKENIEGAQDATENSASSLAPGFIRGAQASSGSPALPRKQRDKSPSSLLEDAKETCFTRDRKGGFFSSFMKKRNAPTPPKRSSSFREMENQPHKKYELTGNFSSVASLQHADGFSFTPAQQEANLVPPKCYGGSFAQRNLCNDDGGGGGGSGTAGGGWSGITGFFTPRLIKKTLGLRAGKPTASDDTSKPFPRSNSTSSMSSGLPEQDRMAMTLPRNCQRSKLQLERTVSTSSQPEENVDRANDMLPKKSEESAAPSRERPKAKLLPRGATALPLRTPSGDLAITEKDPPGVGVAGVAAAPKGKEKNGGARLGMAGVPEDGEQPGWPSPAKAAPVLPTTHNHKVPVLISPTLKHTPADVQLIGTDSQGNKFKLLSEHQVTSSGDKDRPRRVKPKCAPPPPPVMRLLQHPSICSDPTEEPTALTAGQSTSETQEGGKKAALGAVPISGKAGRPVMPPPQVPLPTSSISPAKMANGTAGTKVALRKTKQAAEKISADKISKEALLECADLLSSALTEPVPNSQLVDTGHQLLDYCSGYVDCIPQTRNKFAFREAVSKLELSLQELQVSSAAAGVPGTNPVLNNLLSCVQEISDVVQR
Chain of Mitogen-activated protein kinase kinase kinase kinase 4 (O95819 whole entry): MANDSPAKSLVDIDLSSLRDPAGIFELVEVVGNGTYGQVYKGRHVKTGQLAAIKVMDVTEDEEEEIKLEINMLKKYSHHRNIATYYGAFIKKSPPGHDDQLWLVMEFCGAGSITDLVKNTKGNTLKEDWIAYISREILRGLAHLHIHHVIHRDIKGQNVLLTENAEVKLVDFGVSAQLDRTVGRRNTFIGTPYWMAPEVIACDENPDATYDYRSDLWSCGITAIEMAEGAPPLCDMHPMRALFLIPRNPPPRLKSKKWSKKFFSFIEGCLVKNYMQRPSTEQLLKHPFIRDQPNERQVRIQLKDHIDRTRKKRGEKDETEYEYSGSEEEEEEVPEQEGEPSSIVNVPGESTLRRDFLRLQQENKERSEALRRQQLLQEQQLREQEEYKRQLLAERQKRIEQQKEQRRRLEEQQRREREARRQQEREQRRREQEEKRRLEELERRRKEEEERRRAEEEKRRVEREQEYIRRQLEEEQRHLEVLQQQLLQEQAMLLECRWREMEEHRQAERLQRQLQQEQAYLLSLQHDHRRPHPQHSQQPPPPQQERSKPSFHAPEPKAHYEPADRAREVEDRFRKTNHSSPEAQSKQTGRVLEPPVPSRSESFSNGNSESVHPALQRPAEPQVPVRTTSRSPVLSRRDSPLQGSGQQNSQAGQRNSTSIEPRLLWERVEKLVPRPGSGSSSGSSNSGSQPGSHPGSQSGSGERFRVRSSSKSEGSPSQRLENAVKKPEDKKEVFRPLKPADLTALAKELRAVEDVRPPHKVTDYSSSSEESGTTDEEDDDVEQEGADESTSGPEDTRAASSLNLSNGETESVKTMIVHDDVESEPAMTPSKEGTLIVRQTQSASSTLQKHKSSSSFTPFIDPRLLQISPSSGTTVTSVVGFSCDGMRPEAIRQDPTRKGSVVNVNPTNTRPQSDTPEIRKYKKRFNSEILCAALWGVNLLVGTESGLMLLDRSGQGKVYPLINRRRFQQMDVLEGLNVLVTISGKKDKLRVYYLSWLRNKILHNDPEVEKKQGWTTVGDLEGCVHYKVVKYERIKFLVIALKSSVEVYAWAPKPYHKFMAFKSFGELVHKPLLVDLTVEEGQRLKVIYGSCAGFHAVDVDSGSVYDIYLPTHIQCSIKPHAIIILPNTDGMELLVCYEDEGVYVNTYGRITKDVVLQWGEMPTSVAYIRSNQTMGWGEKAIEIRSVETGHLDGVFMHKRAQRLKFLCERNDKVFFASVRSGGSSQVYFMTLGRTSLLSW
Chain of Serine/threonine-protein kinase PLK1 (P53350 whole entry): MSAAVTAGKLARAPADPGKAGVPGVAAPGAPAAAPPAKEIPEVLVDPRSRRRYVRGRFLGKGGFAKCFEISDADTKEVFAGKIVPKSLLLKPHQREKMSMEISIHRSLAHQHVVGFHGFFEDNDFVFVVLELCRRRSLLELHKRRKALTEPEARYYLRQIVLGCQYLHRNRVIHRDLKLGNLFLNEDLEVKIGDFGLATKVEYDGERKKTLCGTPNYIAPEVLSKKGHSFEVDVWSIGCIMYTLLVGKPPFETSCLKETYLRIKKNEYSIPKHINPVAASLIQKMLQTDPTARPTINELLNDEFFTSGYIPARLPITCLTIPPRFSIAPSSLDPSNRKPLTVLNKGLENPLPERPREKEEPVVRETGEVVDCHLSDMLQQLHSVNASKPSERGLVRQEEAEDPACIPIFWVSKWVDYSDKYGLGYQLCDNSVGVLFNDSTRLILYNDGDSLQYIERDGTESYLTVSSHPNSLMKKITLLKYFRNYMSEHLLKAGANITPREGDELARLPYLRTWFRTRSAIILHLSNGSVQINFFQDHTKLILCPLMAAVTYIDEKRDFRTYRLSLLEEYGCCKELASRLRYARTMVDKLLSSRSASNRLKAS
Chain of Serine/threonine-protein kinase 25 (O00506 whole entry): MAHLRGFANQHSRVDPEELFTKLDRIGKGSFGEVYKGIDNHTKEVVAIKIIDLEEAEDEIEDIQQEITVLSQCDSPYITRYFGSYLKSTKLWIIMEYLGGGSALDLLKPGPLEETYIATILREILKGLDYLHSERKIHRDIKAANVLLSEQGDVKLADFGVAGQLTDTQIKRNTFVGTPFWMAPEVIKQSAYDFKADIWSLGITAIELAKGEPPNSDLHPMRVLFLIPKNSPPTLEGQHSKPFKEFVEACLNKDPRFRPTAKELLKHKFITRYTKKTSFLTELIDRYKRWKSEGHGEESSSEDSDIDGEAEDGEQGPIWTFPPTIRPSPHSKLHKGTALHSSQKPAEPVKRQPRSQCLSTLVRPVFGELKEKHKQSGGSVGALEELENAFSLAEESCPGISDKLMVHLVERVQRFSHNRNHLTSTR
Chain of RAC-beta serine/threonine-protein kinase (P31751 whole entry): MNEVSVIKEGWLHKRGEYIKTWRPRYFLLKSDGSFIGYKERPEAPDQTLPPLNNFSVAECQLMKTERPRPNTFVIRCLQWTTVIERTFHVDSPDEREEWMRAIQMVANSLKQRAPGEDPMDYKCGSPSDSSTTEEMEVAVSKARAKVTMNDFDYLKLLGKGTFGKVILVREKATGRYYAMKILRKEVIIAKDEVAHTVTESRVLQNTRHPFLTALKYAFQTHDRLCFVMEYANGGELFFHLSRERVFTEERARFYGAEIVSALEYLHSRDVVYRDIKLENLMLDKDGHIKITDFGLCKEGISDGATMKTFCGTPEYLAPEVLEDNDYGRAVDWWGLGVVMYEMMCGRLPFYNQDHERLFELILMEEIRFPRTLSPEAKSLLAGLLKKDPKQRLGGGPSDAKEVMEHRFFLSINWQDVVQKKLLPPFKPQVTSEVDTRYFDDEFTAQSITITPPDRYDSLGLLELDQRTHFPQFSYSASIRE
Chain of Receptor-type tyrosine-protein kinase FLT3 (P36888 whole entry): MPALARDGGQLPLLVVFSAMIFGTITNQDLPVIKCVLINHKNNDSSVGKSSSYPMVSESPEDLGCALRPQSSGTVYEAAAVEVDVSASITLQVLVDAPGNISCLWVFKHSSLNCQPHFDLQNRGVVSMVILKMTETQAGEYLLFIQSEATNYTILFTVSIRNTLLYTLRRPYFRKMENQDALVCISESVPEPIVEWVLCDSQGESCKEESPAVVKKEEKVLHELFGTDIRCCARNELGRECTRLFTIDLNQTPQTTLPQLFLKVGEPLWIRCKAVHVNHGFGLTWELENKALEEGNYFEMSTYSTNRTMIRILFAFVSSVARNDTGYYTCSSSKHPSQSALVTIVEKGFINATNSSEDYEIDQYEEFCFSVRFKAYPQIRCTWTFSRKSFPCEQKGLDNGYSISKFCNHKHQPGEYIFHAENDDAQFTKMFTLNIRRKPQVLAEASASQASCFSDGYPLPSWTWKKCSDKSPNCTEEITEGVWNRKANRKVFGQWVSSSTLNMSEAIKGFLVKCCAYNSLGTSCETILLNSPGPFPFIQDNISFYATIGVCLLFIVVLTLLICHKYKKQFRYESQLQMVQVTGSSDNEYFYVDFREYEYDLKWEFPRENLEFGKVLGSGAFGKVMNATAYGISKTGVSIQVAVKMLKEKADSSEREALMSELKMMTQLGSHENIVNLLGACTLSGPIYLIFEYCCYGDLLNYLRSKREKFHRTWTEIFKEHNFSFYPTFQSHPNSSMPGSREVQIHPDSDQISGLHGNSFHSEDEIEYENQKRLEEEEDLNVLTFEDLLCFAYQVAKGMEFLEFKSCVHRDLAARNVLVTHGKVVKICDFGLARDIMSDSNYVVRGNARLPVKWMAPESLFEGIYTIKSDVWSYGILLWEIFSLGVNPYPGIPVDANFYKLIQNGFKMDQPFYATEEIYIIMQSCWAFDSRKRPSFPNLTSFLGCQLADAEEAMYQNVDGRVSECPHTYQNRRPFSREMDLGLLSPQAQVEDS

Take `FC(F)(F)c1ccc(CNc2ccc(Cc3c[nH]c4ncc(Cl)cc34)cn2)cn1` [PEXIDARTINIB]: the figures for the Activity with Mus musculus [1] and with Mus musculus [2] were 688.11 um3 and 34, respectively.

One may read the IC50 as the concentration that gives 50% inhibition. The clearance is a measure of how efficiently the substance is removed, as volume per time. Take `COc1ncc(F)cc1CNc1ccc(Cc2c[nH]c3ncc(C)cc23)c(F)n1` [PLX-5622]: the IC50 in [3] was more than 1000 nM; against Ephrin type-A receptor 2, more than 1000 nM; in data set [4], 390 nM; in data set [7], more than 1000 nM; in data set [18], more than 1000 nM; in data set [19], more than 1000 nM. Also, the IC50 in data set [20], in data set [22] and in data set [24] was more than 1000 nM each time. Besides, the Activity with Mus musculus [5] was 17; in data set [6], 78.494%; in [8] it was 0.064 RPKM; in data set [9] it was 3.234 RPKM; in data set [10], 0.241 RPKM; in [11], 0 RPKM. Also, the Activity in [12] worked out at 10.895 RPKM; in data set [13], 0.887 RPKM; in data set [14] it was 65.471%; with Mus musculus [17] it was 60; in [25], 0.026 RPKM. Further, in data set [15], the clearance worked out at 11 mL/min/kg. Also, the Vd in [16] turned out to be 1.2 L/kg. The outcome in the data set on Mus musculus [21] was Active. For the same compound, the Time in the data set on Mus musculus [23] is 30.9 s.
